Results published in PMC8603004 (EFSA Journal, 2021).
Marks after values point to notes of the source that are not given here.

Experiments:
Wistar rats [1] = test: 2‐year carcinogenicity study; assay type: in vivo
[2] = system: Chinese hamster V79 cells; test: In vitro micronucleus assay with CREST staining; assay type: cell-based
Incubation of = conditions: for 3‐NOP concentration remaining at t = 24 h: 38°C
[3] = system: Salmonella Typhimurium (TA98, TA100, TA1535 and TA1537) and Escherichia coli WP2uvrA; test: Bacterial reverse mutation assays; assay type: cell-based; conditions: up to 5,000 μg/plate, with or without S9‐mix
Acute inhalation test = assay type: in vivo, Wistar rats; conditions: Wistar, rat, in vivo, inhaled
Wistar rats [4] = test: Acute inhalation test; assay type: in vivo
[5] = Octanol–water partition coefficient; assay type: physicochemical
[6] = system: human peripheral blood lymphocytes; test: In vitro micronucleus assay; assay type: cell-based
[7] = system: L5178Y TK +/− mouse lymphoma; test: L5178Y TK+/− mouse lymphoma assay; assay type: cell-based; conditions: up to 1,211 μg/mL, presence and absence of S9‐mix
Wistar Han rats = assay type: in vivo; conditions: males and females; effects on spermatogenesis and corpora lutea
[8] = system: bone marrow cells of NMRI BR mice; test: In vivo micronucleus test, intraperitoneal
In short: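 A preliminary intraperitoneal toxicity study in NMRI BR mice set the top dose for the OECD TG 474 bone marrow micronucleus test. In the main test, mice were dosed ip at 250, 500 and 1,000 mg/kg bw and sampled at 24 h; top-dose and control groups were also sampled at 48 h. 2,000 PCEs were scored per animal.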

[9] = Third in vitro rumen fluid trial; conditions: 39°C
[10] = system: Holstein Friesian dairy cows; test: Three long‐term studies on enteric methane output; assay type: in vivo
[11] = system: Chinese hamster V79 cells; test: In vitro micronucleus assay; assay type: cell-based
In short: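 OECD TG 487 study, non-GLP, in Chinese hamster V79 cells. Concentrations were set from a dose-range finding test. Without S9-mix, cells had continuous 24 h treatment up to 1,243 μg/mL. With S9-mix, cells had short 4 h treatment plus 20 h recovery up to 310 μg/mL. Micronuclei were scored against the historical vehicle control range.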

ADME in a lactating goat = assay type: in vivo
[12] = Incubation of 14C‐3‐NOP in liver fractions; assay type: in vitro ADME; conditions: Beagle, dog, liver S9
In short: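 14C-labelled test compound was incubated with or without NAD+ in liver S9, cytosol and microsomes from Sprague–Dawley rat, Wistar Han rat, Beagle dog and human. Aliquots were taken at several time points and the proteins precipitated. Supernatants were analysed by liquid scintillation counting and radio-HPLC, and half-life was derived from the time course.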

[13] = system: dairy cows, beef cattle and sheep; conditions: 100 mg 3‐NOP/kg DMI; cited from earlier work
[14] = study 1 WUR, 54 mg 3‐NOP/kg TMR DM intake
[15] = study 2 UK, 57 mg 3‐NOP/kg TMR DM intake
[16] = study 3 PSU, 61 mg 3‐NOP/kg TMR DM intake

SMILES: O=[N+]([O-])OCCCO [3‐NOP, propan‐1,3‐diol‐mononitrate]
- NOAEL (Wistar rats [1]; benign gastrointestinal mesenchymal tumours in small intestines): 100 mg 3‐NOP/kg bw per day
- Benign mesenchymal cell tumours (PWG) (Wistar rats [1]; females, 300 mg/kg bw per day): three
- Micronuclei containing chromosome fragments (CREST staining) ([2]; 540 μg/mL): 79%
- Micronucleus frequency ([2]; with metabolic activation, 3 + 21 h, at 540, 570 and 600 μg/mL): statistically significant increase in micronuclei
- Radioactivity in the non‐dissolved fractions (Incubation of; 2.2 mg/L): ≤ 5.5%
- 3‐NOP concentration remaining at t = 24 h (Incubation of; 2.2 mg/L, anaerobic): 0%
- Radioactivity in the non‐dissolved fractions (Incubation of; 23 mg/L): 7%
- 3‐NOP concentration remaining at t = 24 h (Incubation of; 23 mg/L, anaerobic): < 0.1%
- Radioactivity in the trapped gas phases (Incubation of; 23 or 2.2 mg/L, up to 24 h at 38°C, anaerobic, pH about 6.2): ≤ 0.1 % of the total radioactivity
- 3‐NOP concentration remaining (Incubation of; after 6 h): 54%
- 3‐NOP concentration remaining (Incubation of; after 12 h): 6%
- Abiotic degradation of 3‐NOP to propane‐1,3‐diol (Incubation of; control samples (no or only minor)): 9.8%
- Revertant colonies [3]: No increase in the mean number of revertant colonies
- LC50 at 4 h (Acute inhalation test): > 5 µg/mL
- Mortality (Wistar rats [4]; 1 and 5 mg/L): No mortality occurred
- Acute inhalation toxicity class according to the GHS (Wistar rats [4]; rat, in vivo): class 5
- No observed adverse effect concentration (NOAEC) (Wistar rats [4]; rat, in vivo): exceed 5 mg/L
- log KOW [5]: 0.399
- Frequency of micronuclei ([6]; 164, 512 and 1,211 μg/mL, with and without S9‐mix): no increase in the frequency of micronuclei
- Cytotoxicity ([6]; up to 1,211 μg/mL): No cytotoxicity
- Mutation frequencies (MF) [7]: No biologically significant increases in MF
- NOAEL (Wistar Han rats): 100 mg 3‐NOP/kg bw per day
- Eye irritation potential (Eye irritation study): eye irritant
- Frequency of micronuclei ([8]; 250, 500 and 1,000 mg/kg bw intraperitoneally): comparable between treated and negative control groups
- Dose showing mortality ([8]; preliminary toxicity study, intraperitoneal): 2,000 mg/kg bw
- Skin irritation potential (Skin irritation study): skin irritant
- 3‐NOP concentration remaining after 16 h ([9]; 1 mg/L, anaerobic, n = 6): 0.7%
- 3‐NOP concentration remaining after 16 h ([9]; aerobic control, n = 2): 27.9%
- Skin sensitisation potential (Skin sensitisation study): did not show any skin sensitisation potential
- Final BW [10, 14]: 668 kg
- Milk fat [10, 14]: 43.4 g/kg
- Milk protein [10, 14]: 36.3 ^* g/kg
- TMR DM intake [10, 14]: 18.4 kg/day
- kg EC milk/day [10, 14]: 25.7 kg EC milk/day
- kg EC milk/kg DMI [10, 14]: 1.36 ^* kg EC milk/kg DMI
- kg milk/day [10, 14]: 24.5 kg milk/day
- g CH4/kg EC milk ([10]; study 1 WUR, 54 mg 3‐NOP/kg TMR DM intake (control 17.1)): 12.9 ^* (18.7) g CH4/kg EC milk
- g CH4/kg DM intake ([10]; study 1 WUR, 54 mg 3‐NOP/kg TMR DM intake (control 22.4)): 17.7 ^* (25.5) g CH4/kg DM intake
- g CH4/day ([10]; study 1 WUR, 54 mg 3‐NOP/kg TMR DM intake, average over 15 weeks (control 423)): 332 ^* (480) g CH4/day
- Final BW [10, 15]: 721 kg
- Milk fat [10, 15]: 39.9 ^* g/kg
- Milk protein [10, 15]: 33.4 g/kg
- TMR DM intake [10, 15]: 22.9 kg/day
- kg EC milk/day [10, 15]: 35.0 ^* kg EC milk/day
- kg EC milk/kg DMI [10, 15]: 1.53 kg EC milk/kg DMI
- kg milk/day [10, 15]: 36.0 kg milk/day
- g H2/day ([10]; study 2 UK, 57 mg 3‐NOP/kg TMR DM intake (control 2.6)): 10.6 ^* (2.4) g H2/day
- g CH4/kg EC milk ([10]; study 2 UK, 57 mg 3‐NOP/kg TMR DM intake (control 12.3)): 8.4 ^* (10.1) g CH4/kg EC milk
- g CH4/kg DM intake ([10]; study 2 UK, 57 mg 3‐NOP/kg TMR DM intake (control 20.3)): 13.5 ^* (16.7) g CH4/kg DM intake
- g CH4/day ([10]; study 2 UK, 57 mg 3‐NOP/kg TMR DM intake (control 449)): 292 ^* (400) g CH4/day
- Final BW [10, 16]: 648 kg
- Milk fat [10, 16]: 40.2 ^* g/kg
- Milk protein [10, 16]: 31.5 g/kg
- TMR DM intake [10, 16]: 25.7 kg/day
- kg EC milk/day [10, 16]: 37.5 kg EC milk/day
- kg EC milk/kg DMI [10, 16]: 1.47 kg EC milk/kg DMI
- kg milk/day [10, 16]: 38.2 kg milk/day
- g H2/day ([10]; study 3 PSU, 61 mg 3‐NOP/kg TMR DM intake (control 0.5)): 2.6 ^* (0.4) g H2/day
- g CH4/kg EC milk ([10]; study 3 PSU, 61 mg 3‐NOP/kg TMR DM intake (control 11.2)): 8.2 ^* (9.7) g CH4/kg EC milk
- g CH4/kg DM intake ([10]; study 3 PSU, 61 mg 3‐NOP/kg TMR DM intake (control 16.7)): 12.1 ^* (14.9) g CH4/kg DM intake
- g CH4/day ([10]; study 3 PSU, 61 mg 3‐NOP/kg TMR DM intake (control 410)): 308 ^* (403) g CH4/day
- Micronucleus frequency ([11]; absence of metabolic activation, up to 1,243 μg/mL, 24 h): no increase in micronucleus frequency
- Micronucleus frequency ([11]; presence of metabolic activation, up to 310 μg/mL, 4 + 20 h): statistically significant increase in micronuclei
- Milk radioactivity in the aqueous phase of milk (ADME in a lactating goat; 0–8 h after the sixth day of administration): 75.2%
- Radioactivity excreted via faeces (ADME in a lactating goat; 4.34 mg/kg bw per day, 7 days): 1.9 % of total radioactivity appli
- Radioactivity excreted via milk (ADME in a lactating goat; 4.34 mg/kg bw per day, 7 days): 6.42 % of total radioactivity appli
- Radioactivity excreted via urine (ADME in a lactating goat; 4.34 mg/kg bw per day, 7 days): 3.5 % of total radioactivity appli
- Radioactivity in the intestinal tract content (ADME in a lactating goat; 4.34 mg/kg bw per day, 7 days): 1.14 % of total radioactivity appli
- Radioactivity remaining in the total edible tissues (ADME in a lactating goat; 4.34 mg/kg bw per day, 7 days): 4.98 % of total radioactivity appli
- Total radioactivity excreted (ADME in a lactating goat; 4.34 mg/kg bw per day, 7 days): 11.85%
- Total recovery at sacrifice (ADME in a lactating goat; 4.34 mg/kg bw per day, 7 days): 17.97%
- Milk radioactivity in the aqueous phase of milk (ADME in a lactating goat; 8–24 h after the sixth day of administration): 59.0%
- Radioactive residues in plasma (ADME in a lactating goat; 24 h after the first administration): 0.61 mg 3‐NOP‐eq/kg
- Radioactive residues in plasma (ADME in a lactating goat; at sacrifice): 3.72 mg 3‐NOP‐equivalents/kg
- Nitrate esters in milk, not detectable (LOD) (ADME in a lactating goat; milk collected 0–8 h post‐dose): < 0.82 mg 3‐NOP‐equivalent/kg
- Nitrate esters in milk, not detectable (LOD) (ADME in a lactating goat; milk collected 8–24 h post‐dose): < 0.43 mg 3‐NOP‐equivalent/kg
- Plasma radioactivity non‐extractable in the protein precipitate (ADME in a lactating goat; plasma collected at sacrifice): Eighty‐five
- half-life [12]: 1.1 h
- Decrease of CH4 [13]: about 20%
